# Published values from different studies.
# Lines come from different studies, so protocols differ.
# EAPA: Endothiapepsin (EAPA, Cryphonectria parasitica, UniProt P11838)
# TACR1: Substance-P receptor (TACR1, Homo sapiens, UniProt P25103)
# Trypanothione synthetase: Trypanothione synthetase (Trypanosoma cruzi, UniProt Q9GT49)
# HTR2C: 5-hydroxytryptamine receptor 2C (HTR2C, Homo sapiens, UniProt P28335)
SMILES,target,observed,mode,method,tested at,pH,inhibition
Ic1cccc2cnccc12,"Poly [ADP-ribose] polymerase tankyrase-2 (TNKS2, Homo sapiens, UniProt Q9H2K2)",enzyme activity,inhibitor,,10 µM,,12%
CNC(=O)c1cc(Oc2ccc(NC(=O)Nc3ccc(Cl)c(C(F)(F)F)c3)cc2)ccn1,"Serine/threonine-protein kinase SIK1 (SIK1, Homo sapiens, UniProt P57059)",enzyme activity,inhibitor,,10 µM,,3%
CCCCCC(NN)c1nnnn1Cc1ccc2c(c1)OCO2 (stereo not shown),EAPA,enzyme activity,inhibitor,,200 µM,,32.8%
O=C(Nc1ccc(S(=O)(=O)N2CCC(Cl)CC2)cc1)c1ccc([N+](=O)[O-])o1,TACR1,ligand displacement,,radioligand,10 µM,,3%
CCOC(=O)CN1C(=O)Cc2c([nH]c3ccc(Br)cc23)-c2ccc(Cl)cc21,Trypanothione synthetase,enzyme activity,inhibitor,absorbance,30 µM,,19.1%
O=C(O)c1ccc(C(=O)O)nc1,"Stromelysin-1 (MMP3, Homo sapiens, UniProt P08254)",enzyme activity,inhibitor,,1 mM,pH 6,> 80%
CS(=O)(=O)O.c1cc2c(cc1C1CCCCC1)c1c3n2CCNC3CCC1 (stereo not shown),Trypanothione synthetase,enzyme activity,inhibitor,absorbance,25 µM,,28.9%
CN(C)C1CCN(CC#Cc2nn(C3CCCC3)c3nc(NCc4ccccc4)ncc23)C1 (stereo not shown),"Serine/threonine-protein kinase PLK1 (PLK1, Homo sapiens, UniProt P53350)",enzyme activity,inhibitor,FRET,10 µM,,-5%
NNC(COCc1ccccc1)c1nnnn1Cc1ccc2c(c1)OCO2 (stereo not shown),EAPA,enzyme activity,inhibitor,,200 µM,,48.3%
O=C(c1ccc(F)cc1)N(Cc1ccccc1)C1CCCCC1,"B1 bradykinin receptor (BDKRB1, Homo sapiens, UniProt P46663)",cell-free assay,,,10 µM,,-7%
CCC(C)C(NN)c1nnnn1CC(c1ccccc1)c1ccccc1 (stereo not shown),EAPA,enzyme activity,inhibitor,,200 µM,,40.3%
CCN(CC)CCNC(=O)CN1C(=O)Cc2c([nH]c3ccc(Br)cc23)-c2ccc(Cl)cc21,Trypanothione synthetase,enzyme activity,inhibitor,absorbance,30 µM,,17.1%
COc1cc(NC(C)=O)c(Cl)cc1C(=O)Nc1nccs1,HTR2C,ligand displacement,,radioligand,10 µM,,48.8%
CN1CCN(CCNC(=O)CN2C(=O)Cc3c([nH]c4ccc(Br)cc34)-c3ccc(Cl)cc32)CC1,Trypanothione synthetase,enzyme activity,inhibitor,absorbance,30 µM,,16.8%
FC(F)(F)c1ccc(-c2nnc(-c3cc4c(s3)CCCC4)o2)cn1,"1-deoxy-D-xylulose-5-phosphate synthase (dxs, Deinococcus radiodurans, UniProt Q9RUB5)",enzyme activity,inhibitor,,120 µM,,0%
CCCNc1nc2ccccc2n1Cc1ccc(Cl)cc1,HTR2C,ligand displacement,,radioligand,10 µM,,80%
O=C(CN1C(=O)Cc2c([nH]c3ccc(Br)cc23)-c2ccc(Cl)cc21)N1CCNCC1,Trypanothione synthetase,enzyme activity,inhibitor,absorbance,30 µM,,17.1%
O=C(c1ccc(Cl)cc1)N(Cc1ccccc1)C1CCCCC1,TACR1,cell-free assay,,,10 µM,,15.1%
O=C(CN1C(=O)Cc2c([nH]c3ccc(Br)cc23)-c2ccc(Cl)cc21)Nc1ccccc1,Trypanothione synthetase,enzyme activity,inhibitor,absorbance,30 µM,,29.6%
CC1CNc2c(cccc2S(=O)(=O)N[C@@H](CCCNC(=N)N)C(=O)N2CC[C@@H](C)C[C@@H]2C(=O)O)C1 (stereo partly shown),"Prothrombin (F2, Bos taurus, UniProt P00735)",enzyme activity,inhibitor,fluorescence,0.1 µg/mL,,94%
O=C(CN1C(=O)Cc2c([nH]c3ccc(Br)cc23)-c2ccc(Cl)cc21)NCCN1CCCCC1,Trypanothione synthetase,enzyme activity,inhibitor,absorbance,30 µM,,21.4%
CCN(Cc1ccccc1C(F)(F)F)C(=O)C1CCN(S(=O)(=O)c2ccc3[nH]ncc3c2)CC1,TACR1,ligand displacement,,radioligand,10 µM,,18%
